SIAE primary – inhibitors of human sialic acid acetylesterase SIAE; Q9HAT2; SIAE FP-Rh probe binding, fluorescence polarization; inhibition, % at 9.66 µM; hit rate 0.69% among 370,000; AID 1053197;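 active means inhibition above a cutoff: mean of compounds within the control limits plus 3 SD of those, cut at about 17% in these data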;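 further: 0% = plate median of compound wells and 100% = probe without SIAE protein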
PRMT1 FP inh – PRMT1 (human) inhibition, primary screen; recombinant PRMT1, activity-based probe fluorescence polarization; inhibition, % at 2.79 µM; hit rate 1.3% among 370,000; AID 652257;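 active means inhibition above about 21% made by adding two undisclosed values, limit read from the data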
mABHD4 FP – inhibits mouse alpha/beta hydrolase domain 4; AID 720543; inhibition, % at 8.92 µM; purified mABHD4, FP-Rh probe fluorescence polarization; hit rate 0.54% among 370,000; Q8VD66;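 active means inhibition exceeding the mean over every tested compound plus 3 SD, cut at about 30% in these data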;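 further: 0% = plate median of compound wells and 100% = S159A mutant with DMSO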
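Material: mouse ABHD4 enzyme, wild type; Benchmarks: S159A mutant high control, sample median low control; Buffer or medium: HEPES pH 7.0, NaCl, Pluronic buffer; Signal: fluorescence polarization; Read-out: percent inhibition of probe binding, normalized to plate controls; Timing: pre-incubation 45 min, probe exposure 60 min, at 25 °C; Dosing: 8.92 µM, single dose.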
TCR-CD3 inh – human TCR-CD3 binding inhibition. AID 651800. inhibition, % at 9.4 µM. hit rate 0.37% among 360,000. TAMRA-labeled TCR probe fluorescence, biochemical; in the data active means inhibition above about 19%;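 further: recombinant mutant TCR 2C K166C tagged with TAMRA read by polarization; 0% = receptor in buffer alone and 100% = receptor with positive control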
HTRA1 inh – inhibitors of human serine peptidase HTRA1. Q92743. recombinant HTRA1, FP-rhodamine activity-based probe, fluorescence polarization. inhibition, % at 5.96 µM. hit rate 0.5% among 340,000. AID 504803; in the data active means inhibition above about 36%;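 further: 0% = enzyme with DMSO and 100% = wells lacking enzyme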
Target sequence (Q92743 whole entry, looked up): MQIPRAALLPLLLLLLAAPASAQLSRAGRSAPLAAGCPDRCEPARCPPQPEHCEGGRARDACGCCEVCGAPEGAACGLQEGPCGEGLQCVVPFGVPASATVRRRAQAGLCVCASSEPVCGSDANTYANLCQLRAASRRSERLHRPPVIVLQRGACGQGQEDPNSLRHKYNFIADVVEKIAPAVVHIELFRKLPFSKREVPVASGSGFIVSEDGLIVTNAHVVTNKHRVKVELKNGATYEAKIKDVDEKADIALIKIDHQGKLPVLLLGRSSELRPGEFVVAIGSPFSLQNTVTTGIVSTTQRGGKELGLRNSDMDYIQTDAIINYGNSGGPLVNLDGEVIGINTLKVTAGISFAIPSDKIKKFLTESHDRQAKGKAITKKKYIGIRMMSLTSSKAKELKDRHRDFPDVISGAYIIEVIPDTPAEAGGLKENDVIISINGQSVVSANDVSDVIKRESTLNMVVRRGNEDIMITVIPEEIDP
mABHD4 conf – ABHD4 (mouse) inhibition, FP confirmation. AID 720658. inhibition, % at 8.92 µM. hit rate 55% among 1,800. shares compounds with mABHD4 FP. purified mABHD4, FP-Rh probe fluorescence polarization;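 active means mean inhibition across replicates above the hit cutoff set in the primary screen, cut at about 30% in these data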;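 further: 0% = wild-type ABHD4 with DMSO and 100% = catalytically dead S159A mutant with DMSO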
* marks the source's active call; other numbers are inactive results; x = no result shown. The list is not random: actives were taken first. Their share in the collection is about 2.6%.

SMILES	SIAE primary	PRMT1 FP inh	mABHD4 FP	TCR-CD3 inh	HTRA1 inh	mABHD4 conf
O=C(O)c1ccc2c(c1)C(=O)N(c1ccc(Nc3ccccc3)cc1)C2=O	8.0	2.9	30.6*	-1.4	12.6	18.1
O=C(Nc1ccccc1Cl)NN1CCCCCC1	-0.9	3.5	47.9*	-11.2	-15.2	51.8*
Cn1nnnc1SCC(=O)Nc1cc(C(C)(C)C)nn1-c1ccccc1	-1.9	0.2	-1.8	-0.8	-1.6	x
COc1cccc(NC(=O)Nc2cccs2)c1	4.4	-2.0	1.4	0.4	-0.3	x
COc1ccc(Cl)cc1NC(=O)CN(C)C(=O)C12CC3CC(CC(Cl)(C3)C1)C2	-3.4	4.1	-9.4	-9.2	-25.8	x
Cc1nn(-c2cccc(Cl)c2)c2c1C(c1cccnc1)C(C#N)=C(N)O2 (stereo unspecified)	10.2	1.8	30.6*	-1.2	23.0	5.8
O=[N+]([O-])c1ccc(O)c2ncccc12	9.0	8.2	26.2	-2.8	32.2	x
C/C(=N\S(=O)(=O)c1ccc(C)cc1)N(C)C	-0.1	6.1	0.6	-0.1	-5.2	x
COc1cc(OC)cc(C(=O)NC(=S)NNC(=O)c2cnccn2)c1	-1.4	-0.5	9.8	4.8	7.3	x
CCC[C@@H](CN1CCC[C@H]1CN1C(N)=NC[C@H]1CC(C)C)N1C[C@@H](Cc2ccccc2)N(CCCC2CCCC2)C1=N	15.0	2.6	34.1*	2.0	-5.5	26.2
COc1ccc(C(=S)N2CCN(c3ccccc3Cl)CC2)cc1OC	-3.0	3.7	3.7	1.4	-17.7	x
Oc1ccc(/C=N/Nc2nc(N3CCCC3)nc(N3CCCC3)n2)cc1O	6.6	3.8	29.9*	5.1	27.3	24.6
CCCCN(C(=O)CSc1nc2ccccc2n1CC)C1CCS(=O)(=O)C1 (stereo unspecified)	2.0	2.9	1.9	0.9	2.5	x
O=C(Nc1ccc(N2CCOCC2)c2nonc12)C1CCCC1	3.8	-2.0	8.3	-1.8	10.6	x
CN1CCC(CC(C(=O)N2CCCC2)(c2ccccc2)c2ccccc2)C1 (stereo unspecified)	10.3	7.9	8.9	1.5	6.8	x
c1ccc(CSc2nnc(-c3ccco3)n2Cc2ccco2)cc1	8.4	-0.1	-1.2	6.5	-6.5	x
Cc1oc2ccc(OC(=O)N3CCOCC3)cc2c1C(=O)OC(C)C	-0.4	-2.5	58.9*	5.4	-3.0	54.4*
O=C(COc1ccc2c(-c3ccccc3)cc(=O)oc2c1)NCC1CCC(C(=O)O)CC1 (stereo unspecified)	-1.4	2.8	39.9*	-7.5	0.7	42.3*
CCc1noc(C)c1C(=O)N(C)CC(=O)Nc1ccc(Br)cc1C	1.8	2.1	41.0*	-2.3	-2.1	1.8
Cc1ccccc1C1c2[nH]c3ccccc3c2C[C@H]2C(=O)N(c3ccccc3C(=O)NCCCN3CCOCC3)C(=O)N12 (stereo partly specified)	-11.2	2.4	-8.6	7.3	-26.9	x
CCN(CC)S(=O)(=O)c1ccc(N2CCOCC2)c(NC(=O)c2c3c(nc4ccccc24)CCC3)c1	1.3	-0.2	33.6*	3.2	10.3	30.4*
CN(CC(=O)Nc1ccccc1Br)C(=O)c1cccnc1Nc1cccc(C(F)(F)F)c1	-12.7	-1.9	-27.3	7.7	-51.0	x
Cn1c(=O)c(-c2ccccc2[N+](=O)[O-])c(Cl)c2ccccc21	11.6	0.2	4.0	-1.3	-9.6	x
Cn1c(NC2=NC3(CCCC3)C3=C(CCCC3=O)N2)nc2ccccc21	4.9	1.6	3.9	x	x	x
NC(=S)N/N=C1\c2ccccc2-c2c(C(=O)O)cccc21	-29.2	0.7	41.9*	9.1	-1.8	47.1*
SMILES	SIAE primary	PRMT1 FP inh	mABHD4 FP	TCR-CD3 inh	HTRA1 inh	mABHD4 conf
CCCc1cc(=O)[nH]c(SCC(=O)NC2CCCCC2)n1	2.3	-1.5	93.4*	6.4	7.2	-3.4
F[B-](F)(F)c1cnc2ccccc2c1	-1.8	-2.1	31.1*	0.1	7.4	23.0
CN1CCN(C(=O)C[C@H]2CC[C@H]3[C@@H](COC[C@@H](O)CN3Cc3cccc(F)c3)O2)CC1	-1.7	-1.1	-0.3	7.6	x	x
CS(=O)(=O)Cc1ccc(C(=O)NNC(=O)c2cc(-c3ccccc3)n[nH]2)cc1	0.0	-2.2	-0.7	-1.8	-2.5	x
COc1ccccc1N(CC(=O)N(CC(C)C)CC(C)C)S(=O)(=O)c1cccs1	10.0	-3.3	5.6	4.7	-10.3	x
COc1cc(NS(=O)(=O)c2ccc(Nc3nc(-c4ccccn4)cs3)cc2)nc(OC)n1	-1.3	2.4	35.1*	-11.8	11.7	31.3*
Cc1ccc(-n2nc(C)c3c2OC(N)=C(C#N)C3c2ccc(F)cc2)cc1 (stereo unspecified)	1.6	-1.2	36.5*	4.8	23.9	10.5
O=C(N1CCCC1)n1ncc(-c2ccc(-c3ccccc3)cc2)n1	-7.3	2.2	46.8*	x	x	41.8*
CN(C)/C=C/c1oc2ccc(O)cc2c1[N+](=O)[O-]	-2.1	13.9	32.4*	0.9	4.4	5.0
CC(=NNc1nc2ccccc2o1)c1ncccn1	7.3	-0.1	30.9*	-1.9	11.5	24.2
COc1ccc(-c2csc(Nc3ccc(S(=O)(=O)Nc4cc(C)on4)cc3)n2)cc1C	14.6	-1.3	33.5*	6.4	-43.0	28.6
Cc1ccc(NC(=O)COC(=O)c2cc(-c3cccs3)nn2-c2ccccc2)cc1[N+](=O)[O-]	6.3	-2.6	-1.7	-0.6	-4.4	x
CCN(c1ccccc1)S(=O)(=O)c1ccc(C(=O)NCC(=O)Nc2ccc(F)c(F)c2F)cc1	-4.8	-1.4	-35.5	4.2	-23.0	x
O=C(O)c1ccc(Cl)c(S(=O)(=O)Nc2ccccc2Cc2ccccc2)c1	-10.3	2.0	30.2*	-1.7	-8.5	27.6
C[C@H](CO)N1C[C@H](C)[C@@H](CN(C)C(=O)C2CC2)OCc2cn(nn2)CCCC1=O	3.2	-0.7	1.7	0.9	x	x
Cc1cc(NC(=O)CSc2nnnn2C)n(-c2ccccc2)n1	4.0	2.1	56.5*	5.7	-7.0	-0.5
CC(=O)N1CCC(=NNc2nc3ccccc3s2)CC1	9.3	4.0	32.6*	-5.0	10.1	14.0
S=C(NC1CCCCC1)N(CCc1nc2ccccc2[nH]1)C1CCCC1	-1.4	1.1	50.7*	2.9	-23.2	52.9*
CCC[C@@H](CN1CCC[C@H]1CN1C(N)=NC[C@H]1CC(C)C)N1C[C@@H]([C@H](C)CC)N(CCc2ccc(Cl)c(Cl)c2)C1=N	6.1	-1.0	38.2*	-2.5	-1.0	34.1*
CCN(CC)S(=O)(=O)c1ccc(O)c(C(=O)OCC(=O)N2c3ccccc3CC2C)c1 (stereo unspecified)	9.1	-10.6	55.7*	2.8	-10.3	57.5*

Compound activity: PubChem BioAssay, The Scripps Research Institute Molecular Screening Center
